# Hits are enriched below; roughly 2.5% of the tested compounds scored in any of these assays.
# MEKK3 PB1 HTS: modulators (inhibitors or enhancers) of MEK5 binding to human MEKK3 PB1 domain; Q99759; bead-based flow cytometry, Alexa488-MEK5 binding to MEKK3; actives lie on both sides; 0 = blocked by unlabeled MEK5, 100 = vehicle; binding response (% of control), % at 10 µM; hit rate 1.4% among 290,000;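 active = binding response more than 3 SD above or below the average of its plate-row segment, actives on both sides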;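 note: Alexa488 bead fluorescence after subtracting the streptavidin-only scavenger bead signal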
# MEKK2mut PB1 HTS: signal of MEK5 binding to mutant human MEKK2 PB1 domain. hit rate 0.35% among 290,000. percent response, % at 10 µM. bead flow cytometry, Alexa488-MEK5 binding to MEKK2 mutant. AID 1530; in the data active = percent response above about 24%, passing the limit was not always enough
# ABCG2 inh: blocks JC-1 efflux by human ABCG2 transporter. Q9UNQ0. IgMXP3 cells, flow cytometry. inhibition, % at 6.6 µM. hit rate 0.1% among 190,000. AID 1325;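 active = inhibition above 80%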;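 note: 0% = DMSO and 100% = nicardipine control wells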
# Target sequence (Q9UNQ0 whole entry, looked up): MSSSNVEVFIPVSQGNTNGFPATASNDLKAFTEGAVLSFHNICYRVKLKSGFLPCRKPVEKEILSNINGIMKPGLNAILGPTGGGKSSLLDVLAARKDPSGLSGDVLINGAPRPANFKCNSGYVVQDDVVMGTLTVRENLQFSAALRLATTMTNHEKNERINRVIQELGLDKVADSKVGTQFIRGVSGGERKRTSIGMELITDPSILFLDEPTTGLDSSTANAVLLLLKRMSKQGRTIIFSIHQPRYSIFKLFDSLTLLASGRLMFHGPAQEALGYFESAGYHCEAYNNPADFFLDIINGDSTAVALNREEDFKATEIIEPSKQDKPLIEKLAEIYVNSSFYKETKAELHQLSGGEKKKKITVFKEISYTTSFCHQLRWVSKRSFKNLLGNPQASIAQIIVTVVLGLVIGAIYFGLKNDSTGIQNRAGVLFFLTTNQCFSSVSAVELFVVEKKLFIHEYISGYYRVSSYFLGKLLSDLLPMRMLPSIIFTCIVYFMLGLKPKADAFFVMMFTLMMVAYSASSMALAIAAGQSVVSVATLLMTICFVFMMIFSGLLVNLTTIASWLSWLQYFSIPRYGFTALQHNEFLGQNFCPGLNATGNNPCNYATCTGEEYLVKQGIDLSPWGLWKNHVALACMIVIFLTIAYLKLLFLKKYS
#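 System: two drug-resistant human cell lines, ABCG2 and ABCB1; controls: nicardipine high and DMSO low controls; times: 10 min exposure at 25 °C with rotation, no wash; detection: flow cytometry of retained JC-1 fluorescence; read-out basis: percent efflux inhibition, scaled nicardipine 100% to DMSO 0%; doses: one concentration, 6.6 µM final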
# Efflux pump inh: antifungal efflux pump inhibition, Nile Red retention; S. cerevisiae Candida pump triplex; hit rate 0.44% among 330,000; AID 485275; inhibition, % at 10 µM;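 active = plate passing quality check with inhibition over a set limit, or well fluorescence over plate mean plus 4 SD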;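 note: Nile Red retained in pooled yeast measured as flow cytometry median fluorescence; 0% = buffer negative control and 100% = Enniatin B positive control; higher means more Nile Red kept so more efflux inhibition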
# ABCB1 inh: inhibitors of human ABCB1 transporter, ABCG2 counter-screen | P08183 | inhibition, % at 6.6 µM | hit rate 0.067% among 190,000 | CCRF-Adr cells, JC-1 efflux, flow cytometry; in the data active = inhibition above about 40%;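 note: 0% = vehicle and 100% = reference inhibitor; higher value means more JC-1 retained so stronger ABCB1 efflux block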
# MEKK2wt PB1 HTS: raises or lowers MEK5 binding to wildtype human MEKK2 PB1 domain | binding response (% of control), % at 10 µM | hit rate 1.1% among 290,000 | Q9Y2U5 | AID 1531 | bead flow cytometry, Alexa488-MEK5 binding to MEKK2 WT; actives lie on both sides; in the data active = binding response below about 67% or above about 130%
# MEKK2wt confirm: raises or lowers MEK5 binding to wildtype human MEKK2, retest; binding response (% of control), % at 10 µM; hit rate 2.4% among 5,900; shares compounds with MEKK3 PB1 HTS; bead flow cytometry, Alexa488-MEK5 binding to MEKK2 WT; actives lie on both sides; in the data active = binding response below about 16% or above about 210%; inactive = in between
# MEKK2mut-MEK5: signal of MEK5 binding to mutant human MEKK2, retest; shares compounds with MEKK3 PB1 HTS; bead flow cytometry, Alexa488-MEK5 binding to MEKK2 mutant; percent response, % at 10 µM; hit rate 2% among 5,900; AID 1893; in the data active = percent response mostly above about 71%, no sharp cut-off; inactive = mostly below about 38%;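 note: higher means compound restores mutant binding toward wildtype level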
# MEKK3 confirm: confirmation of inhibitors of MEK5 binding to human MEKK3 | shares compounds with MEKK3 PB1 HTS | bead flow cytometry, Alexa488-MEK5 binding to MEKK3; stronger effect = lower value | binding response (% of control), % at 10 µM | hit rate 1.8% among 5,900;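 active = binding response below 72% of control, or above a set upper limit, though filed actives all read lower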;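 note: 100% = DMSO only wells and 0% = binding blocked by excess unlabeled MEK5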
# The depositor's hits bear a star; x = no result shown; ! = not active in a repeat; [ ] = dose if it differs, or a comment.
SMILES,MEKK3 PB1 HTS,MEKK2mut PB1 HTS,ABCG2 inh,Efflux pump inh,ABCB1 inh,MEKK2wt PB1 HTS,MEKK2wt confirm,MEKK2mut-MEK5,MEKK3 confirm
CCCCN(CC)CCCNC(=S)Nc1ccc2nc(N3CCN(C)CC3)cc(C)c2c1,97,15,0,0,0,142*,142,21,108
O=C(C[n+]1cc(Br)cc2ccccc21)c1ccc(Br)cc1,92,-4,x,0,x,81,x,x,x
Cc1ccccc1OCC(=O)Nc1sc2c(c1C#N)CC(C)(C)NC2(C)C,102,1,x,0,x,106,x,x,x
O=C(Cc1cccs1)N/N=C/C=C\c1ccccc1[N+](=O)[O-],110,-2,3,0,1,100,x,x,x
Cc1cccc(CSc2cn(CC(=O)N3CCOCC3)c3ccccc23)c1,113,34,9,0,1,113,x,x,x
Cn1ccnc1Sc1ccc(C=O)cc1[N+](=O)[O-],74*[inhibitor],-2,1,0,0,91,94,-7,96
COCCNC(=O)C(=O)NCC1OCCN1S(=O)(=O)c1ccc2c(c1)OCCO2 (stereo not drawn),129*,23,x,0,x,124,104,4,105
Cc1ccc(S(=O)(=O)NCc2ccc3c(c2)cc(C)n3C)cc1,71*[inhibitor],-15,0,0,0,51*[inhibitor],62,-9,82
CC(=O)Nc1ccc(NCN2C(=O)[C@@H]3[C@H]4CC[C@H](C4)[C@@H]3C2=O)cc1,94,-3,3,0,1,95,x,x,x
Nn1c(SCc2cc([N+](=O)[O-])cc3c2OCOC3)nnc1-c1cccnc1,107,-4,-1,0,0,101,x,x,x
COc1ccc(-c2cc3ccccc3n2CC(O)Cn2nc(C)cc2C)cc1 (stereo not drawn),107,6,3,0,1,107,x,x,x
CC(C)OC(=O)C(C)Oc1ccc(C(=O)NCCc2ccccc2)cc1 (stereo not drawn),123*,4,12,0,1,110,104,6,100
O=C(CCSc1ccc(F)cc1)NNC(=O)c1ccccc1Cl,x,x,x,0,x,x,x,x,x
O=C(c1ccc(Br)s1)N1CCN(C/C=C/c2ccccc2)CC1,95,4,2,0,1,103,x,x,x
N#C/C(=N\Nc1ccccc1)C(=N)N1CCOCC1,130*,0,19,0,0,105,97,-2,95
COc1cc2[nH]c(=O)n(CCCC(=O)N3CC=C(c4ccccc4)CC3)c(=O)c2cc1OC,127*,10,1,0,0,120,105,4,104
CCN(CC)c1ccc(NC(=O)CCCOc2cccc(C)c2)cc1,96,-10,27,x,-1,90,x,x,x
CCCC(c1nnnn1CS(=O)(=O)c1ccc(C)cc1)N1CCN(C2CCCC2)CC1 (stereo not drawn),100,5,x,0,x,101,x,x,x
COc1ccc(-c2nsc(SCC(=O)NCC3CCCO3)n2)cc1 (stereo not drawn),73*[inhibitor],-3,0,0,0,81,100,1,101
C/C=C(\C)C(=O)NCCN1C2=NC[C@H](Cc3ccccc3)N2C[C@@H]1Cc1ccc(OC)cc1,109,16,x,0,x,153*,102,-2,103
CCCN1CCC(=O)N([C@H](CSc2ccc(C)cc2)c2ccccc2)CC1,115,20,x,0,x,157*,174,40,100
COc1cccc(CNCc2ccco2)c1O,96,-9,x,x,x,93,x,x,x
OC(COc1ccc(CNCCc2ccccc2F)cc1)CN1CCCCC1 (stereo not drawn),102,58*,3,0,1,168*,140,15,109
COCCCNC(=O)CSc1nc2ccccc2c(=O)n1CCc1ccc(S(N)(=O)=O)cc1,101,2,x,0,x,99,x,x,x
O=C(CCN1C(=O)/C(=C\c2ccc(F)cc2)SC1=S)Nc1ccccc1,102,11,x,0,x,100,x,x,x
SMILES,MEKK3 PB1 HTS,MEKK2mut PB1 HTS,ABCG2 inh,Efflux pump inh,ABCB1 inh,MEKK2wt PB1 HTS,MEKK2wt confirm,MEKK2mut-MEK5,MEKK3 confirm
Clc1ccccc1-c1csc(Nc2cccnc2)n1,47*[inhibitor],-40,x,0,x,59,103,5,103
CC(C)(C)c1ccc(-c2nc3n(c(=O)c2C#N)CCS3)cc1,97,-6,3,0,0,96,x,x,x
Cc1cccc(Cn2cc(/C=C/[N+](=O)[O-])c3ccccc32)c1,86,-11,4,0,1,57*[inhibitor],90,-7,100
C=CCNC(=O)c1ccncc1,105,3,2,0,0,104,x,x,x
COc1ccccc1OCCC(=O)OCC(=O)Nc1ccc(Br)cc1,134*,1,-1,0,0,108,102,2,103
COc1cc(S(=O)(=O)n2cnc(C)c2)ccc1Cl,99,-9,0,0,0,85,x,x,x
Cc1ccc(S(=O)(=O)N2CCOCC2)cc1NC(=O)COC(=O)Cc1cccs1,x,x,x,0,x,x,x,x,x
CC(C)(C)NC(=O)C(c1ccncc1)N(C(=O)c1csnn1)c1cccc2ccccc12 (stereo not drawn),143*,6,3,0,1,124,98,-21,98
CCN(CC)CCC(=O)NN,107,-7,1,0,0,99,x,x,x
COc1cc2c(C(=O)OCCN(C)C)c(CSc3ccccc3)n(C)c2cc1Br,99,-9,15,0,5,146*,153,28,108
Cc1ccc(C(=O)C[n+]2cccc3ccccc32)cc1,80*[inhibitor],-18,-3,0,-4,86,101,-18,94
Cc1ccc(C)c(S(=O)(=O)NCc2cccnc2)c1,98,-2,12,1,1,99,x,x,x
[2H]C([2H])(CCOS(N)(=O)=O)c1ccccc1,101,0,x,0,x,97,x,x,x
Nc1cc2nc[nH]c2cc1N,31*[inhibitor],-23,-2,x,-1,41*[inhibitor],76,-18,69*
Cc1ccc(-n2c(O)c(C=NCc3ccccn3)c3ccccc3c2=O)cc1,129*,0,16,0,1,106,92,-9,94
O=c1c2cc(Cl)ccc2oc2nc3n(c(=O)c12)CCCS3,74*[inhibitor],-9,3,0,0,81,102,4,102
